Source: article PMC4958353 (Drug Design, Development and Therapy, 2016)
Values after ≈ are worked out from the molar mass of the structure shown.

Key:
in vitro = conditions: human
M. tuberculosis H37Rv = test: microplate Alamar Blue assay, in vitro anti-TB activity; assay type: cell-based; conditions: Mycobacterium tuberculosis
human serum albumin = human serum albumin (Homo sapiens, UniProt P02768); test: protein binding by reverse-phase HPLC on human serum albumin column; assay type: in vitro ADME
[1] = pKa by reverse-phase HPLC; assay type: physicochemical
[2] = human liver microsomal stability; assay type: in vitro ADME; conditions: HLM incubation
In short: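 Test compound incubated with human liver microsomes. The percentage of parent compound remaining was read at 15 min, 30 min, 1 h and 2 h of incubation.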

[3] = compared with compound 10b (90.5%); cited from earlier work

Chain of human serum albumin (P02768 25-609): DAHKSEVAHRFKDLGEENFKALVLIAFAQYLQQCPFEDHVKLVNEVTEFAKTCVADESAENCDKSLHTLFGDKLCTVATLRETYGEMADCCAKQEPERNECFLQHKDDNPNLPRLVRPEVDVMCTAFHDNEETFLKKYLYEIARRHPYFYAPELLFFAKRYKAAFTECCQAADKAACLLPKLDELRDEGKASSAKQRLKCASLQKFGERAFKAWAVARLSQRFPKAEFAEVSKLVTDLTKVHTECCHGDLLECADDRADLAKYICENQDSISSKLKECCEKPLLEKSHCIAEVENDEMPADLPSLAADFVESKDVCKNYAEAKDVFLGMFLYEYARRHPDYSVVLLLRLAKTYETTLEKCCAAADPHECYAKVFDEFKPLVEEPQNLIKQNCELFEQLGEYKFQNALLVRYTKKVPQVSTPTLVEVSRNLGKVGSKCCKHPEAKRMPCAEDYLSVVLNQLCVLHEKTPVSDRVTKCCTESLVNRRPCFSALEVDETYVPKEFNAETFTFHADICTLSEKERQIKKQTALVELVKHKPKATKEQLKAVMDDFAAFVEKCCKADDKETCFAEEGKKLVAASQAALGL

In the case of `NC(=O)C(CC(=O)c1cccc(Oc2ccccc2)c1)c1ccccc1` (centres unmarked) [Compound 5a, 4-Oxo-4-(3-phenoxyphenyl)-2-phenylbutanamide], the CC50 (in vitro) is reported as > 300 µg/mL and the MIC (M. tuberculosis H37Rv) is reported as > 100 µg/mL.

In the case of `Cc1ccc(C(CC(=O)c2cccc(Oc3ccccc3)c2)C(N)=O)cc1` (centres unmarked) [Compound 5b, 4-Oxo-4-(3-phenoxyphenyl)-2-p-tolylbutanamide], the CC50 (in vitro) is reported as > 300 µg/mL and the MIC (M. tuberculosis H37Rv) is reported as > 100 µg/mL.

In the case of `NC(=O)C(CC(=O)c1ccc(Oc2ccccc2)c(O)c1)c1ccccc1` (centres unmarked) [Compound 10a, 4-(3-Hydroxy-4-phenoxyphenyl)-4-oxo-2-phenylbutanamide], the CC50 (in vitro) is reported as > 300 µg/mL and the MIC (M. tuberculosis H37Rv) is reported as 20 µg/mL (≈ 55.3 µM).

In the case of `Cc1ccc(C(CC(=O)c2ccc(Oc3ccccc3)c(O)c2)C(N)=O)cc1` (centres unmarked) [Compound 10b, 4-(3-Hydroxy-4-phenoxyphenyl)-4-oxo-2-p-tolylbutanamide], the fraction unbound (human serum albumin) is reported as 0.095, the CC50 (in vitro) is reported as > 300 µg/mL and the MIC (M. tuberculosis H37Rv) is reported as 12.5 µg/mL (≈ 33.3 µM). It also gave a pKa [1] of 7.59, a Percentage remaining ([2]; 15 minutes) of 70.18% and a Percentage remaining ([2]; 30 minutes) of 57.49%. For the same molecule, the Percentage remaining ([2]; 1 hour) was 50.68% and the Percentage remaining ([2]; 2 hours) was 40.35%.

With `COc1ccc(C(CC(=O)c2ccc(Oc3ccccc3)c(O)c2)C(N)=O)cc1` (centres unmarked) [Compound 10c, 4-(3-Hydroxy-4-phenoxyphenyl)-2-(4-methoxyphenyl)-4-oxobutanamide] the CC50 (in vitro) was 261 µg/mL (≈ 666 µM) and the MIC (M. tuberculosis H37Rv) was 25 µg/mL (≈ 63.9 µM).

Work on `NNC(=O)c1ccncc1` [Isoniazid, reference compound] yielded an MIC (M. tuberculosis H37Rv) of 0.125 µg/mL (≈ 0.911 µM).

In the case of `Oc1cc(Cl)ccc1Oc1ccc(Cl)cc1Cl` [Triclosan, reference compound], the CC50 (in vitro) is listed as > 300 µg/mL, the MIC (M. tuberculosis H37Rv) is listed as 12.5 µg/mL (≈ 43.2 µM) and the plasma protein binding [3] is listed as “even higher than compound 10b”.
